This passage reports MIC80 and Ratio results from ChEMBL document CHEMBL2417544, “Design, synthesis and biological evaluation of azithromycin glycosyl derivatives as potential antibacterial agents” (2013).

What all share (format): functional
The test system of experiment [1] is Streptococcus pneumoniae. The experiment in a line: Antibacterial activity against Streptococcus pneumoniae 746 by standard dilution assay. The gist of the method:
(§1)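 Broth dilution MIC per NCCLS guidance. Compounds dissolved in DMSO, serially diluted in growth medium, inoculated and incubated at 35 °C. MIC80 taken as the first well showing roughly 80% less growth than the drug-free well. Each test run three times; values are means of replicates.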

In experiment [2] the test system is Staphylococcus aureus. The experiment in a line: Ratio of erythromycin A MIC80 to compound MIC80 for methicillin-susceptible Staphylococcus aureus MSSA-1. The gist of the method:
(§2)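 Ratio of the reference macrolide's MIC80 (azithromycin or erythromycin A, tested in parallel) to the compound's MIC80. Both come from the same NCCLS broth dilution run: DMSO stocks serially diluted in medium, inoculated, 35 °C. MIC80 is the first well with about 80% lower growth than the drug-free control. Triplicate tests, means used.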

Experiment [3] relates to Staphylococcus aureus. The experiment in a line: Antibacterial activity against Staphylococcus aureus ATCC 25923 by standard dilution assay. The gist of the method: (§3)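 Broth dilution MIC per NCCLS guidance. Compounds dissolved in DMSO, serially diluted in growth medium, inoculated and incubated at 35 °C. MIC80 read as the first well with about 80% less growth than the drug-free well. Erythromycin and azithromycin were run as positive controls. Each test was done three times, and values are means of the replicates.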

The subject of experiment [4] is Streptococcus pneumoniae. The experiment in a line: Ratio of azithromycin MIC80 to compound MIC80 for Streptococcus pneumoniae 943. The gist of the method: as §2
For experiment [5], the system named is Staphylococcus aureus. The experiment in a line: Antibacterial activity against methicillin-resistant Staphylococcus aureus MRSA-1 by standard dilution assay. The gist of the method:
as §3

The subject of experiment [6] is Escherichia coli. The experiment in a line: Antibacterial activity against Escherichia coli 236 by standard dilution assay. The gist of the method:
as §1

Experiment [7] relates to Streptococcus pneumoniae. The experiment in a line: Antibacterial activity against Streptococcus pneumoniae 943 by standard dilution assay. The gist of the method: as §1
The subject of experiment [8] is Streptococcus pneumoniae. The experiment in a line: Ratio of erythromycin A MIC80 to compound MIC80 for Streptococcus pneumoniae 746. The gist of the method:
as §2

Experiment [9] has as its system Streptococcus pneumoniae. The experiment in a line: Ratio of erythromycin A MIC80 to compound MIC80 for Streptococcus pneumoniae 943. The gist of the method: as §2
In experiment [10] the test system is Streptococcus pyogenes. The experiment in a line: Antibacterial activity against Streptococcus pyogenes 447 by standard dilution assay. The gist of the method:
as §1

Experiment [11] concerns Escherichia coli. The experiment in a line: Antibacterial activity against Escherichia coli ATCC 25922 by standard dilution assay. The gist of the method:
as §1

Experiment [12] concerns Staphylococcus aureus. The experiment in a line: Antibacterial activity against methicillin-susceptible Staphylococcus aureus MSSA-1 by standard dilution assay. The gist of the method: as §3

Values after ≈ are worked out from the molar mass of the structure shown.

Usually MIC80 stands for an inhibitory concentration at the 80% level, which refers to growth in some studies and to a panel of isolates in others. Low readings indicate greater potency, high ones weaker potency.

As to `CC[C@H]1OC(=O)[C@H](C)[C@@H](O[C@H]2C[C@@](C)(OC)[C@@H](OC(=O)NCCO[C@@H]3O[C@H](CO)[C@@H](O)[C@H](O)[C@H]3O)[C@H](C)O2)[C@H](C)[C@@H](O[C@@H]2O[C@H](C)C[C@H](N(C)C)[C@H]2O)[C@](C)(O)C[C@@H](C)CN(C)[C@H](C)[C@H]2OC(=O)O[C@@]21C`, the MIC80 stood at 2 µg/mL (≈ 1.95 µM) in [1]; 8 µg/mL (≈ 7.81 µM) in experiment [3]; 16 µg/mL (≈ 15.6 µM) in [5]; 64 µg/mL (≈ 62.5 µM) in [6]; 1 µg/mL (≈ 0.976 µM) in [7]; 16 µg/mL (≈ 15.6 µM) in [10]. Besides, the MIC80 worked out at 128 µg/mL (≈ 125 µM) in experiment [11] and 2 µg/mL (≈ 1.95 µM) in experiment [12]. In addition, the Ratio in [2] amounted to 8; in [4] it was 4; in [8], 8; in experiment [9] it was 8.
On to `CC[C@H]1OC(=O)[C@H](C)[C@@H](O[C@H]2C[C@@](C)(OC)[C@@H](OC(=O)NCCO[C@@H]3O[C@H](CO)[C@@H](O)[C@H]3O)[C@H](C)O2)[C@H](C)[C@@H](O[C@@H]2O[C@H](C)C[C@H](N(C)C)[C@H]2O)[C@](C)(O)C[C@@H](C)CN(C)[C@H](C)[C@H]2OC(=O)O[C@@]21C`, for which the MIC80 was 8 µg/mL (≈ 8.05 µM) in experiment [1]; 4 µg/mL (≈ 4.02 µM) in [3]; 8 µg/mL (≈ 8.05 µM) in experiment [5]; 64 µg/mL (≈ 64.4 µM) in experiment [6]; 4 µg/mL (≈ 4.02 µM) in experiment [7]; 64 µg/mL (≈ 64.4 µM) in [10]. Besides, the MIC80 in experiment [11] worked out at 128 µg/mL (≈ 129 µM); in [12], 8 µg/mL (≈ 8.05 µM).
With `CC[C@H]1OC(=O)[C@H](C)[C@@H](O[C@H]2C[C@@](C)(OC)[C@@H](O)[C@H](C)O2)[C@H](C)[C@@H](O[C@@H]2O[C@H](C)C[C@H](N(C)C)[C@H]2O)[C@](C)(O)C[C@@H](C)CN(C)[C@H](C)[C@@H](O)[C@]1(C)O` [AZITHROMYCIN], the MIC80 in experiment [1] turned out to be 8 µg/mL (≈ 10.7 µM); in experiment [3], 16 µg/mL (≈ 21.4 µM); in experiment [5] it was 16 µg/mL (≈ 21.4 µM); in experiment [6], 256 µg/mL (≈ 342 µM); in [7], 4 µg/mL (≈ 5.34 µM); in experiment [10] it was 32 µg/mL (≈ 42.7 µM). Besides, the figures for the MIC80 in experiment [11] and in experiment [12] were 256 µg/mL (≈ 342 µM) and 2 µg/mL (≈ 2.67 µM), respectively.
In the case of `CC[C@H]1OC(=O)[C@H](C)[C@@H](O[C@H]2C[C@@](C)(OC)[C@@H](OC(=O)NCCO[C@@H]3O[C@H](CO)[C@H](O)[C@H](O)[C@H]3O)[C@H](C)O2)[C@H](C)[C@@H](O[C@@H]2O[C@H](C)C[C@H](N(C)C)[C@H]2O)[C@](C)(O)C[C@@H](C)CN(C)[C@H](C)[C@H]2OC(=O)O[C@@]21C`, the MIC80 in experiment [1] stood at 2 µg/mL (≈ 1.95 µM); in [3], 32 µg/mL (≈ 31.2 µM); in [5] it was 32 µg/mL (≈ 31.2 µM); in experiment [6], 128 µg/mL (≈ 125 µM); in experiment [7], 1 µg/mL (≈ 0.976 µM); in experiment [10], 64 µg/mL (≈ 62.5 µM). In addition, the figures for the MIC80 in experiment [11] and in experiment [12] were 128 µg/mL (≈ 125 µM) and 4 µg/mL (≈ 3.91 µM), respectively. The Ratio turned out to be 4 in experiment [4], 8 in experiment [8] and 8 in experiment [9].
Turning to `CC[C@H]1OC(=O)[C@H](C)[C@@H](O[C@H]2C[C@@](C)(OC)[C@@H](O)[C@H](C)O2)[C@H](C)[C@@H](O[C@@H]2O[C@H](C)C[C@H](N(C)C)[C@H]2O)[C@](C)(O)C[C@@H](C)C(=O)[C@H](C)[C@@H](O)[C@]1(C)O` [ERYTHROMYCIN], the MIC80 in [1] amounted to 16 µg/mL (≈ 21.8 µM); in [3], 16 µg/mL (≈ 21.8 µM); in experiment [5] it was 16 µg/mL (≈ 21.8 µM); in [6] it was 256 µg/mL (≈ 349 µM); in experiment [7] it was 8 µg/mL (≈ 10.9 µM); in experiment [10], 32 µg/mL (≈ 43.6 µM). Also, the MIC80 in [11] is 256 µg/mL (≈ 349 µM); in experiment [12] it was 16 µg/mL (≈ 21.8 µM).
Consider `CC[C@H]1OC(=O)[C@H](C)[C@@H](O[C@H]2C[C@@](C)(OC)[C@@H](OC(=O)NCCO[C@@H]3O[C@@H](C)[C@H](O)[C@@H](O)[C@H]3O)[C@H](C)O2)[C@H](C)[C@@H](O[C@@H]2O[C@H](C)C[C@H](N(C)C)[C@H]2O)[C@](C)(O)C[C@@H](C)CN(C)[C@H](C)[C@H]2OC(=O)O[C@@]21C`, for which the MIC80 in experiment [1] came to 8 µg/mL (≈ 7.93 µM); in [3], 16 µg/mL (≈ 15.9 µM); in experiment [5], 8 µg/mL (≈ 7.93 µM); in experiment [6], 128 µg/mL (≈ 127 µM); in experiment [7] it was 4 µg/mL (≈ 3.97 µM); in experiment [10], 64 µg/mL (≈ 63.5 µM). For the same compound, the MIC80 in experiment [11] came out at 128 µg/mL (≈ 127 µM); in experiment [12], 2 µg/mL (≈ 1.98 µM). Moreover, the Ratio in [2] is 8.
`CC[C@H]1OC(=O)[C@H](C)[C@@H](O[C@H]2C[C@@](C)(OC)[C@@H](OC(=O)NCCO[C@@H]3O[C@H](CO)[C@@H](O[C@H]4O[C@H](CO)[C@@H](O)[C@H](O)[C@H]4O)[C@H](O)[C@H]3O)[C@H](C)O2)[C@H](C)[C@@H](O[C@@H]2O[C@H](C)C[C@H](N(C)C)[C@H]2O)[C@](C)(O)C[C@@H](C)CN(C)[C@H](C)[C@H]2OC(=O)O[C@@]21C`: the MIC80 was 16 µg/mL (≈ 13.5 µM) in [1]; 32 µg/mL (≈ 27 µM) in [3]; 16 µg/mL (≈ 13.5 µM) in experiment [5]; 128 µg/mL (≈ 108 µM) in experiment [6]; 8 µg/mL (≈ 6.74 µM) in experiment [7]; 32 µg/mL (≈ 27 µM) in [10]. In addition, the MIC80 worked out at 256 µg/mL (≈ 216 µM) in [11] and 16 µg/mL (≈ 13.5 µM) in experiment [12].
As for `CC[C@H]1OC(=O)[C@H](C)[C@@H](O[C@H]2C[C@@](C)(OC)[C@@H](OC(=O)NCCO[C@@H]3OC[C@@H](O)[C@H](O)[C@H]3O)[C@H](C)O2)[C@H](C)[C@@H](O[C@@H]2O[C@H](C)C[C@H](N(C)C)[C@H]2O)[C@](C)(O)C[C@@H](C)CN(C)[C@H](C)[C@H]2OC(=O)O[C@@]21C`, the MIC80 in experiment [1] came to 4 µg/mL (≈ 4.02 µM); in experiment [3], 8 µg/mL (≈ 8.05 µM); in [5], 16 µg/mL (≈ 16.1 µM); in experiment [6], 64 µg/mL (≈ 64.4 µM); in experiment [7], 2 µg/mL (≈ 2.01 µM); in experiment [10] it was 16 µg/mL (≈ 16.1 µM). Further, the MIC80 in experiment [11] worked out at 256 µg/mL (≈ 257 µM); in experiment [12], 16 µg/mL (≈ 16.1 µM).
On to `CC[C@H]1OC(=O)[C@H](C)[C@@H](O[C@H]2C[C@@](C)(OC)[C@@H](OC(=O)NCCO[C@@H]3O[C@H](CO)[C@@H](O)[C@H](O)[C@@H]3O)[C@H](C)O2)[C@H](C)[C@@H](O[C@@H]2O[C@H](C)C[C@H](N(C)C)[C@H]2O)[C@](C)(O)C[C@@H](C)CN(C)[C@H](C)[C@H]2OC(=O)O[C@@]21C`, for which the MIC80 in [1] amounted to 4 µg/mL (≈ 3.91 µM); in experiment [3], 8 µg/mL (≈ 7.81 µM); in experiment [5], 8 µg/mL (≈ 7.81 µM); in experiment [6], 64 µg/mL (≈ 62.5 µM); in [7] it was 4 µg/mL (≈ 3.91 µM); in experiment [10], 32 µg/mL (≈ 31.2 µM). The MIC80 in experiment [11] worked out at 128 µg/mL (≈ 125 µM); in experiment [12], 8 µg/mL (≈ 7.81 µM).
Regarding `CC[C@H]1OC(=O)[C@H](C)[C@@H](O[C@H]2C[C@@](C)(OC)[C@@H](OC(=O)NCCO[C@@H]3O[C@H](CO)[C@@H](O[C@@H]4O[C@H](CO)[C@@H](O)[C@H](O)[C@H]4O)[C@H](O)[C@H]3O)[C@H](C)O2)[C@H](C)[C@@H](O[C@@H]2O[C@H](C)C[C@H](N(C)C)[C@H]2O)[C@](C)(O)C[C@@H](C)CN(C)[C@H](C)[C@H]2OC(=O)O[C@@]21C`, the MIC80 in experiment [1] amounted to 16 µg/mL (≈ 13.5 µM); in [3], 16 µg/mL (≈ 13.5 µM); in experiment [5], 32 µg/mL (≈ 27 µM); in experiment [6], 128 µg/mL (≈ 108 µM); in experiment [7] it was 8 µg/mL (≈ 6.74 µM); in experiment [10] it was 64 µg/mL (≈ 53.9 µM). For the same compound, the values for the MIC80 in [11] and in experiment [12] were 256 µg/mL (≈ 216 µM) and 32 µg/mL (≈ 27 µM), respectively.
